Screening results as filed in PubChem.
This is a sample that favours compounds with a hit; in the whole collection about 2.7% have one here.
V1R ag counter = counter-screen for oxytocin receptor agonists: human V1a receptor agonists. AID 2797. hit rate 0.25% among 320,000. P37288. CHO-V1R cells, Fluo-8 calcium fluorescence, agonist mode; 0% DMSO, 100% 3 nM vasopressin. activation, % at 3 µM;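 active = activation above the mean activation of all tested compounds plus 3 SD, per screening run, cut at about 20% in these data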;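 also: signal is peak over basal fluorescence ratio across a 100 second FLIPR read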
Target sequence (P37288 whole entry, looked up): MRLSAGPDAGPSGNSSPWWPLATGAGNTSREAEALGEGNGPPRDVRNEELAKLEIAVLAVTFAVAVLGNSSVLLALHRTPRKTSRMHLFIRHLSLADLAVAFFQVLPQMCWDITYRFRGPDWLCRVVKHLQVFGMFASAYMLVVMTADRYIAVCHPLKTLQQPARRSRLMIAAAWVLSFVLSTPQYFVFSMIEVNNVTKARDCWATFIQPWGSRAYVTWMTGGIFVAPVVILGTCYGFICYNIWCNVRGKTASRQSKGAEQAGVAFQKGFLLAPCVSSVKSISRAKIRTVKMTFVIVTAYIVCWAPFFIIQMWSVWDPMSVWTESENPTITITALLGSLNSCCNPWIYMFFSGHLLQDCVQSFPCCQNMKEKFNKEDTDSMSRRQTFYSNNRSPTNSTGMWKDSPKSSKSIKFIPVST
CHO parental Ca = counter-screen: ATP calcium response change in parental CHO cells | parental CHO-K1, ATP-induced calcium, Fluo-8 fluorescence | inhibition, % at 5.6 µM | hit rate 0.63% among 330,000;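 active = inhibition above that plate's mean sample inhibition plus 3 SD, cut at about 26% in these data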;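 also: 0% = ATP-challenged DMSO wells and 100% = DMSO wells without ATP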
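Material: Parental CHO cells | Reagent: ATP | Compound dosing: Single nominal dose of 5.6 µM per compound | Detection: Intracellular calcium via Fluo-8 no-wash fluorescent dye | Read-out: % inhibition of ATP-induced calcium mobilization | Benchmarks: Low control ATP plus DMSO, high control DMSO only | Replicates: Singlicate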
OXTR agonist = agonists of human oxytocin receptor; AID 2435; hit rate 0.32% among 320,000; CHO-OTR cells, Fluo-8 calcium fluorescence; normalized: DMSO 0%, oxytocin 100%; activation, % at 3 µM; P30559;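 active = activation above the mean of all tested compounds plus 3 SD, cutoff set per screening run, cut at about 20% in these data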;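 also: peak over basal fluorescence ratio from a 100 s FLIPR kinetic read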
OX1R antag-1 = human HCRTR1 antagonism | O43613 | CHO/OX1R cells, Fluo-8 calcium fluorescence, orexin A | inhibition, % at 5 µM | hit rate 0.43% among 330,000;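 active = inhibition above its plate's threshold, mean inhibition of all tested compounds on the plate plus 3 SD, cut at about 37% in these data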;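 also: 0% = orexin A challenge wells and 100% = SB-334867-A antagonist wells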
OXTR potentiator = human OXTR potentiation; CHO-OTR cells, Fluo-8 calcium fluorescence, potentiator mode; 0% = oxytocin EC15, 100% = EC100; activation, % at 3 µM; hit rate 0.061% among 320,000; AID 2445;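 active = activation above that plate's cutoff, the mean activation of tested compounds plus 3 SD, cut at about 6.6% in these data, passing the limit was not always enough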;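 also: 100% uses oxytocin at 75 nM as the full agonist control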
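Dosing: Single dose, 3.0 µM nominal final compound concentration | Material: Human OTR in CHO cells | Technique: Kinetic Fluo-8 calcium fluorescence | Benchmarks: EC15 oxytocin alone as 0%, 75 nM oxytocin as 100% | Probe or stimulus: Oxytocin at about EC15, sub-maximal agonist stimulus | Incubation: Compound 6 min at room temperature before oxytocin, 100 s read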
OX1R antag-2 = antagonists of human orexin 1 receptor (OX1R). O43613. OX1R-expressing cells, FRET antagonist read-out. inhibition, % at 6.6 µM. hit rate 1.8% among 330,000; in the data active = inhibition mostly above about 38%, no sharp cut-off; inactive = mostly below about 40%;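 also: 0% = agonist challenge alone and 100% = reference antagonist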
* hit, by the source's call; . = not tested or not shown.

SMILES	V1R ag counter	CHO parental Ca	OXTR agonist	OX1R antag-1	OXTR potentiator	OX1R antag-2
O=C(NCCCN1CCCC1=O)c1ccc(NS(=O)(=O)c2ccccc2)cc1	1	-15	0	9	2	5
CC/C(=N\Nc1ccc([N+](=O)[O-])cc1)c1ccccc1	2	-5	-1	-37	-13	53*
COc1ccc(CC(=O)Nc2cccc(-c3nnc(-c4cccc(C)c4)o3)c2)cc1OC	11	94*	9	89*	-29	110*
CC(=O)NC1=NN(C(C)=O)C(c2ccco2)S1 (configuration not stated)	0	-23	0	-6	-1	3
CSCCC(NC(=O)COc1ccccc1)C(=O)N(C)Cc1ccc(SC)cc1 (configuration not stated)	5	-17	2	-3	-8	16
COc1ccc(CCNC(=O)C(=O)NCC2OCCN2S(=O)(=O)c2ccc(OC)cc2)cc1 (configuration not stated)	8	-9	7	-29	-5	24
O=C1c2ccccc2S(=O)(=O)c2cc(C(=O)N3CCN(c4ccccc4)CC3)ccc21	0	-9	1	-4	-7	32
O=S(=O)(c1cc(F)ccc1F)N1CCN(c2ncnc3ccccc23)CC1	11	49*	16	45*	-13	26
Cc1cccc(NC(=O)C(=O)NNC(=O)c2ccc(C(C)(C)C)cc2)c1	1	94*	2	95*	-9	21
COc1ccc(CC(=O)Nc2ccc(S(=O)(=O)N3CCC(C)CC3)cc2)c(OC)c1	5	-15	2	-23	4	-4
O=C(c1ccco1)N1CCN(S(=O)(=O)c2ccc([N+](=O)[O-])cc2)CC1	0	-9	-2	-24	-19	63*
COc1ccc(N(CC(=O)NCc2ccccc2C)S(=O)(=O)c2ccccc2[N+](=O)[O-])c(OC)c1	1	-17	-3	14	-32	64*
Cc1ccc(NC(=O)CCl)cc1S(=O)(=O)N1CCCCCC1	0	3	1	-10	-9	17
CN1C(=O)S/C(=C/c2cccnc2)C1=O	1	-2	1	1	-11	65*
COC(=O)c1ccc2c(c1)C(=O)/C(=C/c1ccc(C)cc1)O2	0	-21	-1	-11	1	1
Cc1nnsc1C(=O)NC1CCCc2c1cnn2-c1ccc(C(C)(C)C)cc1 (configuration not stated)	5	41*	7	12	-8	28
Cc1ccc(-n2cccc2/C=C2/C(=N)N3C(=NC2=O)SN=C3S(C)(=O)=O)cc1	-1	-16	-1	-26	-5	32
C=CCn1c(C)cc(C(=O)CSc2nc3ccccc3o2)c1C	2	43*	0	41*	-21	35
CCCOc1ccc(C(=O)ON=C2CCN(C)CC2)cc1	1	-11	0	-18	-7	9
CCOc1[nH]n(-c2ccc(Cl)cc2)c(=O)c1C=Nc1ccc(Cl)cc1	0	38*	0	-7	-13	22
CN(C)c1ccc(C(=O)Nc2nc3c(s2)CCCC3)cc1	1	-1	-1	-11	-8	52*
CC1=C(C(=O)Nc2ccc(C(=O)N3CCN(c4cccc(Cl)c4)CC3)cc2)SCCO1	13	-11	5	-15	-8	7
CCCCC[n+]1cccc2c3ccccc3ccc21	1	-3	0	-22	-7	46
Oc1ccc(C2=NN(c3ccccc3)C(c3ccc(F)cc3)C2)cc1 (configuration not stated)	1	58*	0	5	-3	17
O=C(CSc1ncccc1-c1nc2ccccc2[nH]1)NCc1ccco1	-1	-10	0	-9	-7	11
SMILES	V1R ag counter	CHO parental Ca	OXTR agonist	OX1R antag-1	OXTR potentiator	OX1R antag-2
Cc1nc2ccc([N+](=O)[O-])cc2[nH]1	1	-6	0	-20	-2	17
COc1ccc(Nc2ccc(C(F)(F)F)cc2[N+](=O)[O-])cn1	-1	-6	-1	-30	-4	34
CSc1ccc(C(=O)NCC(=O)O)cc1[N+](=O)[O-]	1	-9	1	-18	-4	53*
Cc1[nH]c2ccccc2c1/C=N/NC(=O)c1cc(C(C)C)[nH]n1	1	-8	1	1	-4	44*
COc1cc(/C=N/Nc2nncn2/N=C/c2ccc(O)c(OC)c2)ccc1O	1	-11	0	-15	-10	68*
O=[N+]([O-])c1c(Nc2ccccn2)cc(Cl)c2nonc12	2	-2	1	3	-10	45*
Nc1ccc(C(=O)OCCCc2nc3cc4ccccc4cc3[nH]2)cc1	0	-10	-3	-12	-5	41*
CC(=O)c1cccc(NC(=O)CCNS(=O)(=O)c2cccc3nsnc23)c1	2	-14	0	-20	-12	58*
Cc1c(C(=O)OCC(=O)N(C)Cc2ccc(Cl)cc2)oc2ccccc12	1	-34	-1	27	-4	53*
O=C(Nc1ncccn1)c1ccc(Cl)c([N+](=O)[O-])c1	1	1	1	-11	-2	26*
O=C(Nc1ccc(Cl)cc1)N1CCC(c2nc(-c3ccccc3Cl)no2)CC1	6	37*	6	32	-22	45
CC(=O)Nc1ccc(NC(=O)c2ccc([N+](=O)[O-])cc2Cl)cc1	0	4	0	-12	-2	37
C/C(=N\NC(=O)C(=O)N/N=C(\C)c1cccc(O)c1)c1cccc(O)c1	0	-10	0	-8	-7	58*
O=C(O)c1cc([N+](=O)[O-])c(NCc2cccnc2)c([N+](=O)[O-])c1	1	-10	1	-14	0	76*
Cc1cc(C)cc(NC(=O)CCc2c(C)nn(-c3ccc(N4CCOCC4)nn3)c2C)c1	3	-21	0	-20	-7	6
O=C(O)c1nn2cc(CCO)cnc2c1Cl	1	4	3	7	-3	16
Cc1ccc2c(c1)nnn2C1CCN(S(=O)(=O)c2ccc3ccccc3c2)CC1	2	-19	1	-10	-3	3
Cc1c(/C=C/C(=O)c2ccccc2)cnn1C	1	-2	-1	1	-9	41*
Cc1ccsc1C(=O)OCC(=O)c1cc(C)n(C)c1C	0	-9	0	-3	-9	5
CC1CCCN(S(=O)(=O)c2ccc(NC(=O)CN3CCN(C)CC3)cc2)C1 (configuration not stated)	1	-4	1	-12	5	-2
